Data set [1] relates to HeLa. Briefly: Photocytotoxicity against human HeLa cells treated for 3 hrs followed by 15 J/mc2 irradiation measured 24 hrs after irradiation by resazurin proliferation assay. The format is functional. The method, boiled down: (§1)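 Cells were seeded to reach plateau growth: HeLa and B78-H1 at 5000, HepG2 and MCF-7 at 7000 cells/well. They were incubated 3 h with increasing squaraine concentrations (DMSO stock, final DMSO <0.2%, DMSO-matched control), then irradiated 30 min with a metal halogen lamp (15 J/cm2). Resazurin proliferation was read 24 h later as % of untreated fluorescence. IC50 was estimated from dose-response plots; means ± SDs of three independent experiments.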
On the technique in general: Resazurin is reduced to fluorescent resorufin, in cell work by metabolically active cells.

Data set [2] concerns HepG2. Briefly: Photocytotoxicity against human HepG2 cells treated for 3 hrs followed by 15 J/mc2 irradiation measured 24 hrs after irradiation by resazurin proliferation assay. Format: functional. The method, boiled down: as §1
Data set [3] has as its system HeLa. Briefly: Cellular uptake in human HeLa cells assessed as localization to cytoplasm at 1 uM after 4 hrs by confocal laser microscopy. The format is ADME, cell-based. The essentials: (§2)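 HeLa cells seeded (2 × 10^5) on coverslips, treated 24 h later with squaraine for 3 h (figure legend states 4 h), then irradiated with a metal halogen white lamp at 15 J/cm2. Cells were fixed with PFA, permeabilized with Triton X-100 (0.1% in PBS) and nuclei stained with Hoechst. Localization was imaged by confocal laser microscopy.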

Data set [4] concerns HeLa. In words: Cellular uptake in human HeLa cells assessed as localization to nucleus at 1 uM after 4 hrs by confocal laser microscopy. Format: ADME, cell-based. The essentials:
as §2

The subject of data set [5] is HeLa. Briefly: Cytotoxicity against human HeLa cells under dark condition after 24 hrs by resazurin proliferation assay. Format: cell-based. The method, boiled down:
(§3)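 Cells were seeded to reach plateau growth: HeLa and B78-H1 at 5000, HepG2 and MCF-7 at 7000 cells/well. They were exposed to increasing squaraine concentrations in the dark, with compound from DMSO diluted in medium (final DMSO <0.2%). Viability was measured by resazurin fluorescence as RFU treated/RFU untreated × 100. Values are means ± SDs of three independent experiments.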

Data set [6] deals with HepG2. In words: Cytotoxicity against human HepG2 cells under dark condition after 24 hrs by resazurin proliferation assay. The format is cell-based. The note with it: hepg2, 24 h. The essentials:
as §3

Data set [7] in a line: Cytotoxicity against mouse B78H1 cells under dark condition after 24 hrs by resazurin proliferation assay. The format is cell-based. The note with it: b78h1, 24 h. The essentials: as §3
Data set [8] concerns MCF7. Briefly: Cytotoxicity against human MCF7 cells under dark condition after 24 hrs by resazurin proliferation assay. The format is cell-based. To be noted: mcf7, 24 h. The essentials: as §3
Data set [9] concerns HeLa. Briefly: Cytotoxicity against human HeLa cells under dark condition at 5 uM after 24 hrs by resazurin proliferation assay. The format is cell-based. The essentials: as §3
Data set [10] deals with HepG2. In words: Cytotoxicity against human HepG2 cells under dark condition at 5 uM after 24 hrs by resazurin proliferation assay. The format is cell-based. The note with it: hepg2, 24 h. The essentials:
as §3

The nature of data set [11]: Cytotoxicity against mouse B78H1 cells under dark condition at 5 uM after 24 hrs by resazurin proliferation assay. The format is cell-based. To be noted: b78h1, 24 h. The method, boiled down:
as §3

Data set [12] has as its system MCF7. Briefly: Cytotoxicity against human MCF7 cells under dark condition at 5 uM after 24 hrs by resazurin proliferation assay. The note with it: mcf7, 24 h. Format: cell-based. The method, boiled down:
as §3

The subject of a further data set is HUVEC. Briefly: Cytotoxicity against HUVEC cells under dark condition after 24 hrs by resazurin proliferation assay. Format: cell-based. To be noted: human.
The subject of data set [13] is Mus musculus. In words: Toxicity in C57BL/6 mouse bearing mouse B78H1 cells assessed as mortality at 3 umol/kg, iv measured after 1 week. Format: organism-based. The note with it: in vivo, 168 h. The method, boiled down:
(§4)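 Squaraine given to mice at 3 μmol/kg (the dose used for PDT experiments), formulated in small unilamellar dioleoylphosphatidylcholine liposomes and injected.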

The test system of data set [14] is Mus musculus. In words: Toxicity in C57BL/6 mouse bearing mouse B78H1 cells assessed as behavioral changes at 3 umol/kg, iv measured for 1 week. Format: organism-based. The note with it: in vivo, 168 h. The method, boiled down: as §4
Data set [15] in a line: Photocytotoxicity against mouse B78H1 cells treated for 3 hrs followed by 15 J/mc2 irradiation measured 24 hrs after irradiation by resazurin proliferation assay. Format: functional. The method, boiled down: as §1
Data set [16] relates to MCF7. In words: Photocytotoxicity against human MCF7 cells treated for 3 hrs followed by 15 J/mc2 irradiation measured 24 hrs after irradiation by resazurin proliferation assay. Format: functional. The essentials: as §1
Data set [17] deals with HeLa. In words: Photocytotoxicity against human HeLa cells assessed as cell growth arrest at 1.5 uM for 3 hrs followed by 15 J/mc2 irradiation measured 72 hrs after irradiation by resazurin proliferation assay. Format: functional, cell-based. The method, boiled down: (§5)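 HeLa cells were given squaraine, irradiated with light (15 J/cm2), and followed for up to 72 h after light treatment for proliferation. Controls were cells treated only with light.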

For data set [18], the system named is HeLa. In words: Photocytotoxicity against human HeLa cells assessed as induction of lipid peroxidation-mediated malondialdehyde production at 1.8 uM for 3 hrs followed by 15 J/mc2 irradiation by TBARS assay relative to untreated control. The format is functional.
For data set [19], the system named is MCF7. In words: Photocytotoxicity against human MCF7 cells assessed as induction of lipid peroxidation-mediated malondialdehyde production at 1.8 uM for 3 hrs followed by 15 J/mc2 irradiation by TBARS assay relative to untreated control. Format: functional, cell-based.
The subject of data set [20] is MCF7. Briefly: Photocytotoxicity against human MCF7 cells assessed as induction of lipid peroxidation-mediated malondialdehyde production at 9.6 uM for 3 hrs followed by 15 J/mc2 irradiation by TBARS assay relative to untreated control. Format: functional, cell-based.
The test system of data set [21] is HeLa. Briefly: Photocytotoxicity against human HeLa cells assessed as apoptotic cells at 1.5 uM for 3 hrs followed by 15 J/mc2 irradiation by annexin V/propidium iodide staining-based FACS flow cytometry (Rvb=1.3%). Format: functional.
The test system of data set [22] is HeLa. Briefly: Photocytotoxicity against human HeLa cells assessed as necrotic cells at 1.5 uM for 3 hrs followed by 15 J/mc2 irradiation by annexin V/propidium iodide staining-based FACS flow cytometry (Rvb=1.0%). Format: functional.
The test system of data set [23] is HeLa. Briefly: Photocytotoxicity against human HeLa cells assessed as necrotic cells at 1.5 uM for 3 hrs followed by 15 J/mc2 measured 72 hrs irradiation by propidium iodide staining. Format: functional, cell-based. The essentials:
(§6)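 HeLa cells (2.5 × 10^5, six-well) were treated with squaraine the next day and photoactivated. The medium was then replaced with fresh medium containing Hoechst and PI (both 2 μg/mL). Living cells were time-lapse imaged at 37 °C, 5% CO2 over 72 h, with necrotic (PI-red, swollen) and apoptotic (shrinkage, blebbing, apoptotic bodies) morphology scored. Controls had no squaraine.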

In data set [24] the test system is HeLa. Briefly: Induction of apoptosis in human HeLa cells assessed as apoptotic bodies at 1.5 uM for 3 hrs followed by 15 J/mc2 measured 72 hrs irradiation by propidium iodide staining. The format is functional, cell-based. The essentials: as §6
Data set [25] relates to HeLa. Briefly: Induction of apoptosis in human HeLa cells assessed as caspase 3/7 activation at 1.5 uM for 3 hrs followed by 15 J/mc2. Format: functional, cell-based. The essentials:
(§7)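 HeLa cells (5000/well) were incubated 3 h with squaraine and irradiated at 15 J/cm2. Caspase-3/7 activity was measured 2.5, 16 and 22 h after light using a homogeneous fluorogenic reagent (substrate 1:100 in buffer, 1:1 with sample), with ex 485/em 530 nm. Values are means ± SDs of at least two independent experiments.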

Data set [26] deals with HeLa. In words: Cellular uptake in human HeLa cells assessed as localization to cytoplasm at 8 uM after 4 hrs by confocal laser microscopy. The format is ADME, cell-based. The essentials:
as §2

Data set [27] deals with HeLa. Briefly: Cellular uptake in human HeLa cells assessed as localization to nucleus at 8 uM after 4 hrs by confocal laser microscopy. Format: ADME, cell-based. The method, boiled down:
as §2

Data set [28] deals with HeLa. Briefly: Photocytotoxicity against human HeLa cells assessed as cell growth arrest at 9.6 uM for 3 hrs followed by 15 J/mc2 irradiation measured 72 hrs after irradiation by resazurin proliferation assay. Format: functional, cell-based. The method, boiled down:
as §5

Data set [29] relates to HeLa. Briefly: Photocytotoxicity against human HeLa cells assessed as induction of lipid peroxidation-mediated malondialdehyde production at 9.6 uM for 3 hrs followed by 15 J/mc2 irradiation by TBARS assay relative to untreated control. The format is functional.
Data set [30] deals with HeLa. In words: Photocytotoxicity against human HeLa cells assessed as apoptotic cells at 9.6 uM for 3 hrs followed by 15 J/mc2 irradiation by annexin V/propidium iodide staining-based FACS flow cytometry (Rvb=1.3%). Format: functional.
Data set [31] deals with HeLa. Briefly: Photocytotoxicity against human HeLa cells assessed as necrotic cells at 9.6 uM for 3 hrs followed by 15 J/mc2 irradiation by annexin V/propidium iodide staining-based FACS flow cytometry (Rvb=1.0%). Format: functional. For orientation: A flow cytometer gives signals particle by particle.
Data set [32] relates to HeLa. Briefly: Photocytotoxicity against human HeLa cells assessed as necrotic cells at 9.6 uM for 3 hrs followed by 15 J/mc2 measured 72 hrs irradiation by propidium iodide staining. The format is functional, cell-based. The essentials:
as §6

Data set [33] concerns HeLa. In words: Induction of apoptosis in human HeLa cells assessed as apoptotic bodies at 9.6 uM for 3 hrs followed by 15 J/mc2 measured 72 hrs irradiation by propidium iodide staining. Format: functional, cell-based. The method, boiled down: as §6
The test system of data set [34] is HeLa. In words: Induction of apoptosis in human HeLa cells assessed as caspase 3/7 activation at 9.6 uM for 3 hrs followed by 15 J/mc2. The format is functional, cell-based. The essentials:
as §7

Calls of active or inactive are those of the source. The calls are words filed in the database; no cut-off is given here.

The values below come from ChEMBL document CHEMBL1154927, “Photooxidation and Phototoxicity of pi-extended squaraines” (J Med Chem, 2010).

In the case of `CCCCCCN1/C(=C/C2=C([O-])C(=C\c3sc4ccccc4[n+]3CCCCCC)/C2=O)Sc2ccccc21`, the Activity with HeLa [1] is listed as 80%; in the data set on HepG2 [2], 80%; in the data set with HeLa [5] it was “Non-toxic”; with HepG2 [6] it was “Non-toxic”; in [7], “Non-toxic”; in the data set with MCF7 [8] it was “Non-toxic”. Further, the Activity entry in the data set with HeLa [9] is recorded as “Toxic”; with HepG2 [10], “Toxic”; in data set [11], “Toxic”; in the data set with MCF7 [12], “Toxic”; with HUVEC it was “Non-toxic”; in the data set on Mus musculus [13] it was “Non-toxic”. Besides, the Activity entry in the data set with Mus musculus [14] is “Non-toxic”; in data set [15], 80%; in the data set on MCF7 [16], 80%; with HeLa [21], 3.9%; with HeLa [22], 9.5%. Moreover, the Drug uptake result was “Active” in the data set on HeLa [3] and “Not Active” in the data set with HeLa [4]. Moreover, the result with HeLa [17], with MCF7 [19], in the data set on MCF7 [20], in the data set with HeLa [23], in the data set on HeLa [24] and with HeLa [25] was Active. Further, the “fold change (FC)” value in the data set on HeLa [18] is given as 4.

In the case of `CCCCCC[n+]1c(/C=C2\C(=O)C(c3ccc(-c4ccc(-c5ccc(C6=C([O-])/C(=C\c7sc8ccccc8[n+]7CCCCCC)C6=O)s5)s4)s3)=C2[O-])sc2ccccc21`, the Drug uptake entry in the data set with HeLa [26] is given as “Active”; with HeLa [27], “Not Active”. The outcome with HeLa [28], in the data set with MCF7 [19], in the data set with MCF7 [20], in the data set with HeLa [32], in the data set with HeLa [33] and with HeLa [34] was Active. For the same molecule, the “fold change (FC)” value in the data set on HeLa [29] turned out to be 4. Also, the Activity in the data set on HeLa [30] came out at 8.8%; in the data set on HeLa [31], 25.9%.
